The nature of data set [1]: melting temperature; fluorescence melt of hairpins on a sequencing array, two-state fit, raised by 9.35 °C to match UV melts. As to conditions: sodium 0.088 M. Summed up:
(§1)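 Hairpins were imaged by Cy3 fluorescence on a sequenced MiSeq flow cell with annealed Cy3 and quencher oligos, in 50 mM Na-HEPES pH 8.0, 25 mM NaCl, in 2.5 °C steps up to 60 °C. Bootstrapped two-state fits of normalised signals gave melting temperature and folding enthalpy. Four replicates were combined by inverse variance, and fitted temperatures were raised by 9.35 °C to match UV melts.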

Data set [2] can be described thus: folding enthalpy; higher = less favourable; fluorescence melt of hairpins on a sequencing array, two-state fit. Particulars: sodium 0.088 M. Summed up:
as §1

Tm and folding enthalpy data for 30 sequences are collected here from the array DNA melting data of Ke et al. (doi:10.1101/2024.01.08.574731).

With GCTGATCCGAAAGGAAGC (((..(((....)))))), in data set [1], the Tm was determined as 39 °C. For the same sequence, the folding enthalpy in data set [2] was -75.4 kJ/mol.

In the case of GCTGATCGAAAGATAAGC (((.(((....))).))), in data set [1], the Tm was found to be 49.5 °C. The folding enthalpy in data set [2] was -147 kJ/mol.

As for GCTGATCGAAAGATGAGC (((.(((....))).))), the Tm in data set [1] is 48 °C. Moreover, the folding enthalpy in data set [2] is -135 kJ/mol.

In the case of GCTGATGAAAATCAGC ((((((....)))))), the Tm in data set [1] is 60.6 °C. Moreover, in data set [2], the folding enthalpy was -150 kJ/mol.

For GCTGATGCGAAAGCAAGC (((..(((....)))))), the Tm in data set [1] is 43.5 °C. Also, the folding enthalpy in data set [2] was -81.1 kJ/mol.

With GCTGATGGAAACATCAAC (.(((((....))))).), the Tm in data set [1] was 36 °C. The folding enthalpy in data set [2] was -87.7 kJ/mol.

As to GCTGATGGAAACGTCAGC (((((.(....).))))), the Tm in data set [1] came out at 53.3 °C. Moreover, in data set [2], the folding enthalpy was -169 kJ/mol.

On to GCTGCCACGAAAGTGAGC (((..(((....)))))), for which, in data set [1], the Tm stood at 50.2 °C. Moreover, in data set [2], the folding enthalpy was -54.9 kJ/mol.

As to GCTGCCCGAAAGGGTAGC (((.(((....))).))), in data set [1], the Tm came out at 69 °C. Moreover, in data set [2], the folding enthalpy is -170 kJ/mol.

Consider GCTGCCGAAAGGCAAAGC ((((((....)))..))), for which the Tm in data set [1] was found to be 57.1 °C. Moreover, the folding enthalpy in data set [2] is -61.9 kJ/mol.

Take GCTGCCGAAAGGCTCAGC ((((((....)))..))): the Tm in data set [1] is 44.4 °C. Further, the folding enthalpy in data set [2] is -62.7 kJ/mol.

Take GCTGCCGGAAACAGCAGC (((((.(....).))))): the Tm in data set [1] is 53.8 °C. The folding enthalpy in data set [2] is -143 kJ/mol.

For the sequence GCTGCCGGAAACGGTGGC ((..(((....)))..)), in data set [1], the Tm amounted to 55.1 °C. The folding enthalpy in data set [2] was -167 kJ/mol.

As for GCTGCGACGAAAGTCAGC (((..(((....)))))), the Tm in data set [1] amounted to 51.4 °C. Also, the folding enthalpy in data set [2] was -56 kJ/mol.

With GCTGCGCGAAAGCACCGC ((.(.((....)).).)), the Tm in data set [1] came out at 41.3 °C. Besides, the folding enthalpy in data set [2] was -89.6 kJ/mol.

Regarding GCTGCGCGAAAGCCTAGC (((..((....))..))), the Tm in data set [1] came to 42.4 °C. Moreover, in data set [2], the folding enthalpy is -65.6 kJ/mol.

For GCTGCGCGAAAGCTCAGC ((((.((....)).)))), in data set [1], the Tm was 64.4 °C. Moreover, the folding enthalpy in data set [2] was -148 kJ/mol.

Consider GCTGCTGCGAAAGCAAGC (((..(((....)))))), for which the Tm in data set [1] is 54.1 °C. Besides, the folding enthalpy in data set [2] is -49 kJ/mol.

As to GCTGCTGGAAACAGTGGC ((..(((....)))..)), the Tm in data set [1] was 47.6 °C. The folding enthalpy in data set [2] was -168 kJ/mol.

As for GCTGCTGGAAACGGTAGC (((.(.(....).).))), the Tm in data set [1] stood at 41.3 °C. Moreover, the folding enthalpy in data set [2] was -131 kJ/mol.

As to GCTGGAGGAAACTCTGGC ((..(((....)))..)), the Tm in data set [1] was determined as 41.6 °C. Further, the folding enthalpy in data set [2] is -117 kJ/mol.

For the sequence GCTGGCCGAAAGGCAGC (((.(((....)))))), the Tm in data set [1] was determined as 65.8 °C. In addition, the folding enthalpy in data set [2] was -86.1 kJ/mol.

For the sequence GCTGGCCGAAAGGCGAGC (((.(((....))).))), the Tm in data set [1] was found to be 66.5 °C. Further, the folding enthalpy in data set [2] was -110 kJ/mol.

In the case of GCTGGCGAAAGCCACAGC ((((((....)))..))), the Tm in data set [1] turned out to be 49.5 °C. In addition, in data set [2], the folding enthalpy was -58.2 kJ/mol.

For the sequence GCTGGCGAAAGCCAGAGC ((((((....)))..))), the Tm in data set [1] came to 63.3 °C. Further, the folding enthalpy in data set [2] was -41.5 kJ/mol.

As for GCTGGCGAAAGCCTAAGC ((((((....)))..))), the Tm in data set [1] was 51.5 °C. For the same sequence, the folding enthalpy in data set [2] was -69 kJ/mol.

As to GCTGGCGGAAACGTCAGC ((((.((....)).)))), the Tm in data set [1] was 61.2 °C. For the same sequence, in data set [2], the folding enthalpy was -181 kJ/mol.

Take GCTGGGAAACCAGC (((((....))))): in data set [1], the Tm is 65.4 °C. In data set [2], the folding enthalpy was -125 kJ/mol.

In the case of GCTGGGACGAAAGTCAGC (((..(((....)))))), in data set [1], the Tm came to 46.3 °C. In addition, in data set [2], the folding enthalpy was -80.9 kJ/mol.

Consider GCTGGGCGAAAGCACTGC ((.(.((....)).).)), for which the Tm in data set [1] came out at 61.3 °C. Moreover, the folding enthalpy in data set [2] is -123 kJ/mol.
